Measured values published in ChEMBL document CHEMBL1126036, “Quinolone antibacterial agents. Synthesis and structure-activity relationships of a series of amino acid prodrugs of racemic and chiral 7-(3-amino-1-pyrrolidinyl)quinolones. Highly soluble quinolone prodrugs with in vivo pseudomonas activity” (J Med Chem, 1992).

How the values were obtained:
[1] = Solubility (in 0.1 N HCl); format: physicochemical; conditions: read-out: S
Outline: (§1)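 Solubility was measured either from HPLC peak areas at equilibrium or by a conventional weight-per-volume method. All solutions were held for 24 h before measurement.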

[2] = Solubility (at pH 4); format: physicochemical; conditions: buffer, read-out: S; outline: as §1
Escherichia coli [3] = assay: In vitro antibacterial activity against gram negative Escherichia coli Vogel.; format: functional
Enterococcus faecalis = assay: In vitro antibacterial activity against gram positive Enterococcus faecalis MGH-2.; format: functional
[4] = biological target: DNA gyrase (Escherichia coli) (UniProt P0AES6+P0AES4); assay: In vitro concentration inhibiting DNA gyrase induced cleavage in Escherichia coli H560.; format: functional
Outline: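 DNA gyrase test run as described in earlier work. The value is the drug concentration (µg/mL) needed to cause DNA cleavage.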

Enterobacter cloacae = assay: In vitro antibacterial activity against gram negative Enterobacter cloacae MA 2646.; format: functional
Klebsiella pneumoniae = assay: In vitro antibacterial activity against gram negative Klebsiella pneumoniae MGH-2.; format: functional
Escherichia coli [5] = assay: In vivo potency against acute systemic infection in mouse caused by Escherichia coli Vogel on oral administration by gavage.; format: functional; conditions: read-out: PD50
Outline: (§2)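 Acute systemic mouse infection. A single oral dose was given by gavage at the time of challenge. Potency is reported as the median protective dose (PD50, mg/kg), determined by earlier published methods.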

Streptococcus pneumoniae [6] = assay: In vivo potency against acute systemic infection in mouse caused by Streptococcus pneumoniae SV-1 on oral administration by gavage.; format: functional; conditions: read-out: PD50; outline: as §2
Streptococcus pneumoniae [7] = assay: In vivo potency against acute systemic infection in mouse caused by Streptococcus pneumoniae SV-1 on subcutaneous injection.; format: functional; conditions: sc, read-out: PD50
Outline: (§3)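 Acute systemic mouse infection. A single subcutaneous dose was injected at the time of challenge. Potency is reported as the median protective dose (PD50, mg/kg), determined by earlier published methods.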

Escherichia coli [8] = assay: In vivo potency against acute systemic infection in mouse caused by Escherichia coli vogel on subcutaneous injection.; format: functional; conditions: sc, read-out: PD50; outline: as §3
Pseudomonas aeruginosa = assay: In vitro antibacterial activity against gram negative Pseudomonas aeruginosa UI-18.; format: functional
Providencia rettgeri = assay: In vitro antibacterial activity against gram negative Providencia rettgeri M-1771.; format: functional
Staphylococcus aureus [9] = assay: In vitro antibacterial activity against gram positive Staphylococcus aureus H-228.; format: functional
Streptococcus pyogenes = assay: In vitro antibacterial activity against gram positive Streptococcus pyogenes C-203.; format: functional
Staphylococcus aureus [10] = assay: In vitro antibacterial activity against gram positive Staphylococcus aureus UC76.; format: functional
Streptococcus pneumoniae [11] = assay: In vitro antibacterial activity against gram positive Streptococcus pneumoniae SV-1.; format: functional
[12] = Aqueous solubility; format: physicochemical; conditions: water (aqueous); read-out: S; outline: as §1
[13] = Solubility (at pH 7.4); format: physicochemical; conditions: buffer, read-out: S; outline: as §1
Mus musculus [14] = assay: In vivo potency against acute systemic infection in mouse caused by Streptococcus pyogenes C-203 on oral administration by gavage; format: functional; conditions: read-out: PD50; outline: as §2
Mus musculus [15] = assay: In vivo potency against acute systemic infection in mouse caused by Streptococcus pyogenes C-203 on subcutaneous injection; format: functional; conditions: sc, read-out: PD50; outline: as §3

SMILES	solubility [1] [mg/mL]	solubility [2] [mg/mL]	MIC (Escherichia coli [3]) [mg/L]	MIC (Enterococcus faecalis) [mg/L]	Cleavage [4] [µg/mL]	MIC (Enterobacter cloacae) [mg/L]	MIC (Klebsiella pneumoniae) [mg/L]	ED50 (Escherichia coli [5]) [mg/kg]	ED50 (Streptococcus pneumoniae [6]) [mg/kg]	ED50 (Streptococcus pneumoniae [7]) [mg/kg]	ED50 (Escherichia coli [8]) [mg/kg]	MIC (Pseudomonas aeruginosa) [mg/L]	MIC (Providencia rettgeri) [mg/L]	MIC (Staphylococcus aureus [9]) [mg/L]	MIC (Streptococcus pyogenes) [mg/L]	MIC (Staphylococcus aureus [10]) [mg/L]	MIC (Streptococcus pneumoniae [11]) [mg/L]	solubility [12] [mg/mL]	solubility [13] [mg/mL]	further results
Cl.NCC(=O)NC1CCN(c2c(F)cc3c(=O)c(C(=O)O)cn(C4CC4)c3c2F)C1.O (stereo not given)	4.6	20	0.2	0.4	5	0.2	0.4	1	29	16	0.4	1.6	0.4	0.4	0.2	0.1	0.4	33		
C[C@H](N)C(=O)N[C@@H]1CCN(c2c(F)cc3c(=O)c(C(=O)O)cn(C4CC4)c3c2F)C1.Cl.O	6	30	0.4	0.8	2.5	0.2	0.8	1	25	19	0.6	3.1	0.8	0.8	0.4	0.2	0.4	29	0.07	
Cl.N[C@@H]1CCN(c2c(F)cc3c(=O)c(C(=O)O)cn(C4CC4)c3c2F)C1.O			0.013	0.05	0.5	0.006	0.013	0.9	14	9	0.2	0.1	0.025	0.05	0.05	0.006	0.025	11		
Cl.N[C@@H](Cc1ccccc1)C(=O)NC1CCN(c2c(F)cc3c(=O)c(C(=O)O)cn(C4CC4)c3c2F)C1.O (stereo not given in full)	7.2	21	0.8	25	7.5	1.6	1.6	5			1	25	3.1	3.1	> 25	1.6	> 25	31		
C[C@@H](N)C(=O)NC1CCN(c2c(F)cc3c(=O)c(C(=O)O)cn(C4CC4)c3c2F)C1.Cl.O (stereo not given in full)	3.6	19.4	0.2	0.025	2.5	0.4	0.4	31	> 100	1	2	1.6	0.8	0.05	0.006	0.006	0.013	42		
Cl.Nc1c(F)c(N2CC[C@H](N)C2)c(F)c2c1c(=O)c(C(=O)O)cn2C1CC1.O	0.25	2.3	0.003	0.025	0.1	0.003	0.013	1.2	10	6	0.4	0.025	0.025	0.006	0.013	0.003	0.006	2.5	0.05	ED50 (Mus musculus [14]): 18 mg/kg; ED50 (Mus musculus [15]): 5.5 mg/kg
C[C@H](N)C(=O)N[C@H]1CCN(c2c(F)cc3c(=O)c(C(=O)O)cn(C4CC4)c3c2F)C1.Cl.O	5.4	19	0.1	0.1	2.5	0.1	0.2	1	25	9	0.4	0.1	0.2	0.1	0.1	0.025	0.1	33	0.07	
Cl.NCCCC[C@H](N)C(=O)NC1CCN(c2cc3c(cc2F)c(=O)c(C(=O)O)cn3C2CC2)C1.O (stereo not given in full)	69	> 100	12.5	> 25		12.5	12.5	10	> 100	12	1	25	25	25	12.5	3.1	25	93	0.11	
C[C@H](N)C(=O)N[C@@H]1CCN(c2nc3c(cc2F)c(=O)c(C(=O)O)cn3C2CC2)C1.Cl.O	> 200	> 200	1.6	3.1	1	0.8	3.1	2	40	28	0.5	6.3	3.1	3.1	0.8	0.8	1.6	> 200	0.07	ED50 (Mus musculus [14]): 49 mg/kg; ED50 (Mus musculus [15]): 32 mg/kg
Cl.NCC(=O)NC1CCN(c2cc3c(cc2F)c(=O)c(C(=O)O)cn3C2CC2)C1.O (stereo not given)	> 100	> 100	0.4	1.6	2.5	0.4	0.8	6.3	> 100	18	1.1	1.6	1.6	3.1	0.1	0.4	0.4	> 100	0.22	
C[C@@H](N)C(=O)NC1CCN(c2cc3c(cc2F)c(=O)c(C(=O)O)cn3C2CC2)C1.Cl.O (stereo not given in full)	> 100	> 100	0.8	0.2	1	0.8	0.8	> 100	> 100	3.1	4.1	1.6	1.6	0.4	0.013	0.05	0.025	> 100	0.24	
C[C@H](N)C(=O)N[C@@H]1CCN(c2c(F)c(N)c3c(=O)c(C(=O)O)cn(C4CC4)c3c2F)C1.Cl.O	3.2	71	0.4	0.4	5	0.8	0.8	2.2	18	7.7	0.5	3.1	1.6	0.4	0.2	0.025	0.2	21	0.04	ED50 (Mus musculus [14]): 20 mg/kg; ED50 (Mus musculus [15]): 6.3 mg/kg
Cl.N[C@@H](Cc1ccccc1)C(=O)NC1CCN(c2cc3c(cc2F)c(=O)c(C(=O)O)cn3C2CC2)C1.O (stereo not given in full)	9.2	66	0.8	0.4	25	0.8	3.1	5	> 50	5	1	6.3	3.1	0.8	0.4	0.2	0.4	44	0.3	
Cl.NCCCC[C@H](N)C(=O)NC1CCN(c2c(F)cc3c(=O)c(C(=O)O)cn(C4CC4)c3c2F)C1.O (stereo not given in full)			6.3	6.3		3.1	12.5					12.5	12.5	0.4	6.3	0.2	6.3			
Cl.NCC(=O)NC1CCN(c2nc3c(cc2F)c(=O)c(C(=O)O)cn3C2CC2)C1.O (stereo not given)	67	> 200	0.2	0.8	2.5	0.4	0.4		37	10		3.1	0.8	1.6	0.1	0.4	0.8	> 200		
